In ChEMBL document CHEMBL1156628, “Further studies on lead compounds containing the opioid pharmacophore Dmt-Tic” (J Med Chem, 2008):
Calls of active or inactive are those of the source. Where a SMILES comes first, the peptide text is derived from it. [ ]: non-standard residue; d: D form. The star is where a group is joined. Dmt = Cc1cc(O)cc(C)c1C[C@H](N)C(=O)O; Tic = O=C(O)[C@@H]1Cc2ccccc2CN1; NHBn = c1ccc(CN*)cc1; NHPh = c1ccc(N*)cc1

How the values were obtained:
[1] = species: Rattus norvegicus; test: Selectivity ratio of Ki for mu opioid receptor in Sprague-Dawley rat brain to Ki for delta opioid receptor in Sprague-Dawley rat brain
[2] = molecular target: Delta-type opioid receptor (Rattus norvegicus, UniProt P33533); test: Displacement of [3H]deltorphin2 from delta opioid receptor in Sprague-Dawley rat brain P2 synaptosomal membrane
Chain of Delta-type opioid receptor (Rattus norvegicus, UniProt P33533) (P33533 whole entry): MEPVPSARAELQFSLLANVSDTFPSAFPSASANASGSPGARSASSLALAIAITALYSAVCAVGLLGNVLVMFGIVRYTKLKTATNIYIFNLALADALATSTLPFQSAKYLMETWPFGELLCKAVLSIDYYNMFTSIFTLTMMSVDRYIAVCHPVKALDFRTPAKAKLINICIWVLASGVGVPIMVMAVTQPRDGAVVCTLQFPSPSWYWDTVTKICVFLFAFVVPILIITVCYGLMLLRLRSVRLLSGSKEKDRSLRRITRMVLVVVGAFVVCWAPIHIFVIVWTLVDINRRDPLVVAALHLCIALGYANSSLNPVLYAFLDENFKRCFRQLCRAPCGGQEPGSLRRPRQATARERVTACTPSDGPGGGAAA
How it was run: (§1)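 Competition binding to Sprague-Dawley rat brain P2 synaptosomal membranes, preincubated to strip endogenous opioids and stored at −80 °C in buffered 20% glycerol. Incubated at equilibrium for 2.5 h at 23 °C. Separated on polyethylenimine-soaked (0.1%) glass-fibre filters washed three times in ice-cold buffered BSA. Duplicates at five to eight doses, 3–5 independent membrane preparations; Ki by Cheng–Prusoff, mean ± SE.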

[3] = molecular target: Delta-type opioid receptor (Mus musculus, UniProt P32300); test: Antagonist activity at delta opioid receptor in mouse vas deferens assessed as effect on deltorphin 2-induced response; assay type: functional, tissue-based; settings: read-out: pA2 (converted)
Chain of Delta-type opioid receptor (Mus musculus, UniProt P32300) (P32300 whole entry): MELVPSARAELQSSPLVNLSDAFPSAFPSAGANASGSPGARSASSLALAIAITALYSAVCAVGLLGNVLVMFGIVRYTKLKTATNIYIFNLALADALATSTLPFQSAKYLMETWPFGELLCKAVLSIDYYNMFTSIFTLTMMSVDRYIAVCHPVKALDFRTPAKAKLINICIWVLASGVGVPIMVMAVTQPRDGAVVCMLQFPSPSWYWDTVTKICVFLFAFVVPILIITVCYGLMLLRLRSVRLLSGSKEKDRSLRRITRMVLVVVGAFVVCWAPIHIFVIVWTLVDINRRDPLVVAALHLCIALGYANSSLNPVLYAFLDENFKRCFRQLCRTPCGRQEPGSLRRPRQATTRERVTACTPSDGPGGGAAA
How it was run: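 Single mouse vas deferens suspended in an organ bath in balanced physiological salt buffer, pH 7.5. Agonism measured as inhibition of electrically evoked contraction, with IC50 taken from dose-response curves; DPDPE was the internal standard. Antagonism tested against deltorphin II and given as pA2 (Schild plot / Kosterlitz and Watt method). Values are mean ± SE of separate tissue assays.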

[4] = molecular target: Mu-type opioid receptor (Rattus norvegicus, UniProt P33535); test: Displacement of [3H]DAMGO from mu opioid receptor in Sprague-Dawley rat brain P2 synaptosomal membrane; how it was run: as §1
Chain of Mu-type opioid receptor (P33535 whole entry): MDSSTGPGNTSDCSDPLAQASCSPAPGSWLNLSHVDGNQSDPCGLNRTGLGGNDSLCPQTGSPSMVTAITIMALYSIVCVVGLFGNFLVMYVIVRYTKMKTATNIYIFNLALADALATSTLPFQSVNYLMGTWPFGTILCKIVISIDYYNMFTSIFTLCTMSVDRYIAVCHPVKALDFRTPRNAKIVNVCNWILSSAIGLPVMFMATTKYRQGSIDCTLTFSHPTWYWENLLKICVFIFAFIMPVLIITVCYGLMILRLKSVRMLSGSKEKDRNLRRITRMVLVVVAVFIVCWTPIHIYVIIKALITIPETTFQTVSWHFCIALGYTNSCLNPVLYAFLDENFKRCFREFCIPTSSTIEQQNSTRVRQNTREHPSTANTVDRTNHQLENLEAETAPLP

[5] = system: Plasma; test: Stability in Swiss mouse plasma after 4 hrs; assay type: ADME, cell-free
[6] = system: Mus musculus; test: Analgesic activity in icv dosed Swiss-Webster mouse after 10 mins by hot plate test; assay type: functional, organism-based
How it was run: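 Male Swiss-Webster mice (20–25 g) given 5 μL of peptide in saline icv at bregma; only mice with a correct needle tract were counted. For hot plate: 55 ± 0.1 °C, start 10 min post-dose, latency to jump, lick or shake hind paw, 30 s cut-off, repeated every 10 min.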

[7] = system: Mus musculus; test: Toxicity in icv dosed Swiss-Webster mouse assessed as induction of convulsion; assay type: organism-based; settings: in vivo, icv_or_intrathecal
[8] = system: Mus musculus; test: Antinociceptive activity in Swiss-Webster mouse at 10 ug, icv after 10 mins by hot plate test in presence of naltrindole; assay type: functional, organism-based
How it was run: (§2)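 Mice given sc naltrindole (3 mg/kg) or naloxone (10 mg/kg), then 20 min later 10 µg/mouse icv in 5 μL saline. Nociception measured by hot-plate (55 °C, latency to jump/lick/paw-shake, 30 s cut-off, every 10 min) or tail-flick.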

[9] = system: Mus musculus; test: Antinociceptive activity in Swiss-Webster mouse at 10 ug, icv after 10 mins by hot plate test in presence of naloxone; assay type: functional, organism-based; how it was run: as §2
[10] = system: Mus musculus; test: Toxicity in Swiss-Webster mouse assessed as induction of sedation at 10 ug, icv; assay type: organism-based; settings: in vivo, icv_or_intrathecal
[11] = system: Mus musculus; test: Antinociceptive activity in Swiss-Webster mouse at 10 ug, icv by tail flick test in presence of naltrindole; assay type: functional, organism-based; how it was run: as §2
[12] = system: Brain; test: Stability in Swiss mouse brain after 2 hrs; assay type: ADME, tissue-based
[13] = system: Mus musculus; test: Analgesic activity in icv dosed Swiss-Webster mouse by tail flick test; assay type: functional, organism-based
[14] = system: Mus musculus; test: Antinociceptive activity in Swiss-Webster mouse at 10 ug, icv by tail flick test in presence of naloxone; assay type: functional, organism-based; how it was run: as §2
[15] = system: Mus musculus; test: Toxicity in Swiss-Webster mouse assessed as induction of agitated behavior at 10 ug, icv; assay type: organism-based; settings: in vivo, icv_or_intrathecal

Row | SMILES | Ratio Ki [1] | Ki [2] [nM] | Kb [3] [nM] | Ki [4] [nM] | also measured
1 | Cc1cc(O)cc(C)c1C[C@H](N)C(=O)N1Cc2ccccc2C[C@H]1C(=O)NCC(=O)NCc1ccccc1 (H-[Dmt]-[Tic]-Gly-NHBn) | 5 |  |  |  | 
2 | Cc1cc(O)cc(C)c1C[C@H](N)C(=O)N1Cc2ccccc2C[C@H]1C(=O)N[C@@H](CC(=O)O)C(=O)N(C)c1ccccc1 | 1960 | 0.186 | 1.78 | 364 | 
3 | Cc1cc(O)cc(C)c1C[C@H](N)C(=O)N1Cc2ccccc2C[C@H]1C(=O)N[C@@H](CC(=O)O)c1nc2ccccc2n1C | 101 | 0.059 | 0.126 | 5.93 | Stability [5]: Stable; Activity [6]: Dose-dependent effect; Activity [7]: Toxic; Activity [8]: Active; Activity [9]: Active; Activity [10]: Toxic; Activity [11]: inactive; Stability [12]: Stable; Activity [13]: Dose-dependent effect; Activity [14]: inactive
4 | Cc1cc(O)cc(C)c1C[C@H](N)C(=O)N1Cc2ccccc2C[C@H]1C(=O)N[C@H](CC(=O)O)c1nc2ccccc2[nH]1 | 240 | 0.067 |  | 16.1 | 
5 | Cc1cc(O)cc(C)c1C[C@H](N)C(=O)N1Cc2ccccc2C[C@H]1C(=O)NCC(=O)N(C)c1ccccc1 | 12 | 0.143 | 1.58 | 1.75 | 
6 | Cc1cc(O)cc(C)c1C[C@H](N)C(=O)N1Cc2ccccc2C[C@H]1C(=O)N[C@H](CC(=O)O)C(=O)Nc1ccccc1 | 129 | 0.058 | 2.4 | 7.49 | 
7 | Cc1cc(O)cc(C)c1C[C@H](N)C(=O)N1Cc2ccccc2C[C@H]1C(=O)N[C@@H](CC(=O)O)c1nc2ccccc2[nH]1 | 122 |  | 0.126 |  | Stability [5]: Stable; Activity [6]: Dose-dependent effect; Activity [7]: Toxic; Activity [8]: Active; Activity [9]: Active; Activity [11]: inactive; Stability [12]: Stable; Activity [13]: Dose-dependent effect; Activity [14]: inactive; Activity [15]: Toxic
8 | Cc1cc(O)cc(C)c1C[C@H](N)C(=O)N1Cc2ccccc2C[C@H]1C(=O)N[C@@H](CC(=O)O)C(=O)NCc1ccccc1 (H-[Dmt]-[Tic]-Asp-NHBn) |  | 0.054 | 2.95 | 309 | 
9 | Cc1cc(O)cc(C)c1C[C@H](N)C(=O)N1Cc2ccccc2C[C@H]1C(=O)NCC(=O)Nc1ccccc1 (H-[Dmt]-[Tic]-Gly-NHPh) | 4 |  |  |  | 
10 | Cc1cc(O)cc(C)c1C[C@H](N)C(=O)N1Cc2ccccc2C[C@H]1C(=O)N[C@H](CC(=O)O)C(=O)N(C)c1ccccc1 | 536 | 0.084 | 8.71 | 45 | 
11 | Cc1cc(O)cc(C)c1C[C@H](N)C(=O)N1Cc2ccccc2C[C@H]1C(=O)N[C@H](CC(=O)O)c1nc2ccccc2n1C | 169 | 0.07 | 0.224 | 11.8 | 
12 | Cc1cc(O)cc(C)c1C[C@H](N)C(=O)N1Cc2ccccc2C[C@H]1C(=O)N[C@@H](CC(=O)O)C(=O)Nc1ccccc1 | 300 | 0.036 | 0.398 | 10.8 | 
